Shown are actives, neighbours in structure and some others; about 2% of the full set was active somewhere.
CSN deneddyl inh: inhibitors of CSN-mediated cullin deneddylation, primary screen, biochemical, fluorescence polarization, uHTS; Purified CSN, SCF-Nedd8-OG deneddylation; inhibition, % at 12.5 µM; COP9 signalosome complex subunit 5 (Homo sapiens), Q92905; 360,000 tested, 0.38% active;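 active means pattern-corrected inhibition above about 35%, with an unprinted fluorescence ratio check between 0.5 and 1.5, limit read from the data, passing the limit was not always enough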
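assay system = purified human Csn5 enzyme expressed in HEK293T cells | amount = 0.24 nM enzyme | buffer or medium = Tris/NaCl/DTT buffer, pH 7.5 | reagent = 10 nM SCFSkp2-Nedd8OG | compound = one concentration, 12.5 µM, 0.25% DMSO | times = 90 min reaction at room temperature | signal = FP | read-out basis = % inhibition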
SENP1 FRET inh: human SENP1 catalytic domain inhibitors, primary screen, biochemical, FRET, uHTS; Sentrin-specific protease 1 (Homo sapiens), Q9P0U3; recombinant SENP1 catalytic domain, CyPet-SUMO1-YPet FRET cleavage; inhibition, % at 10 µM; 360,000 tested, 0.21% active; AID 624204, 2012;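 active means inhibition at least 30% at 10 µM, raw YFP signal under a set limit, fluorescence ratio 0.5 to 1.5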
Target sequence (Q9P0U3 419-644 limits assumed): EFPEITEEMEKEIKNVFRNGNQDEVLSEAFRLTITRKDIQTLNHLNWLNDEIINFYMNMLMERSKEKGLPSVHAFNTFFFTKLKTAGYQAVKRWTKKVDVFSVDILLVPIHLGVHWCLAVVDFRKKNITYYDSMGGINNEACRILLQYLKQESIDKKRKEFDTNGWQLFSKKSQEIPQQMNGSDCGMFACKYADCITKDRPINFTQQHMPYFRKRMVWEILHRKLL
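Compound: 10 µM single point, 0.5% DMSO; Test system: hSENP1 catalytic domain, recombinant; Timing: 50 min reaction at room temperature; Technique: FRET, CFP and YFP emission; Control set: no-enzyme wells low, DMSO-plus-enzyme wells high control.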
HNF4A DNA FP: change in binding of human HNF4A to DNA, primary screen, biochemical, fluorescence polarization, FITC-DNA; Hepatocyte nuclear factor 4-alpha (Homo sapiens), P41235; 1 h; activity change, % at 10 µM; AID 1224865, 2016; 360,000 tested, 0.3% active; in the data active means activity change above about 30%, passing the limit was not always enough
Rpn11 inh: Rpn11 (PSMD14) deubiquitinase inhibitors, primary screen, biochemical, fluorescence polarization, uHTS | 26S proteasome non-ATPase regulatory subunit 14 (Homo sapiens), O00487 | human 26S proteasome, Ub4-pepOG fluorescence polarization; 20S core pre-blocked with epoxomicin | inhibition, % at 20 µM | 360,000 tested, 0.59% active;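 active means inhibition at 20 µM, scaled to each plate's controls, above about 33%, limit read from the data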
ATG4B inh: ATG4B protease inhibitors, primary screen, biochemical, fluorescence, uHTS; Cysteine protease ATG4B (Homo sapiens), Q9Y4P1; inhibition, % at 8.33 µM; ATG4B cleavage of LC3-PLA2, NBD-HPC fluorescence, 1 h; 340,000 tested, 0.51% active
Target sequence (Q9Y4P1 whole entry, looked up): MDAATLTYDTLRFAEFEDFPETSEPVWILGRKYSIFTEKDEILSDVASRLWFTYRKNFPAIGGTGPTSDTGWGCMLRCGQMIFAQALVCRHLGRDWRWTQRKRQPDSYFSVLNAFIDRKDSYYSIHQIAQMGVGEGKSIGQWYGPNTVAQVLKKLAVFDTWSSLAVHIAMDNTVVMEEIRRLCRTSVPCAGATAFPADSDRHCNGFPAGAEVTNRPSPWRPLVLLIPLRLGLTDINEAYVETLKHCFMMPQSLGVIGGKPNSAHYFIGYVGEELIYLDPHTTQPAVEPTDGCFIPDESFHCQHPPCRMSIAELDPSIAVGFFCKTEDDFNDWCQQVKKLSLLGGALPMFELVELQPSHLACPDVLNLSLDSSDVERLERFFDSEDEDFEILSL
TPT1 inhibitor: Candida albicans TPT1 enzyme inhibitors, primary screen, biochemical, fluorescence polarization; recombinant caTPT1, FP RNA substrate dephosphorylation; 300,000 tested, 0.81% active; inhibition, % at 5 µM; AID 1962, 2009; tRNA 2'-phosphotransferase TPT1 (Candida albicans SC5314);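 active means inhibition above the mean of all tested compounds plus 3 SD, set per screening campaign, cut at about 24% in these data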
caTPT1 confirm: Candida albicans TPT1 inhibitors, confirmation, biochemical, fluorescence polarization, triplicate | shares compounds with TPT1 inhibitor | recombinant caTPT1, RNase T1 coupled | inhibition, % at 5 µM | 2,400 tested, 74% active | AID 2149, 2009;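 active means inhibition above the primary screen limit, the mean inhibition of all tested compounds plus 3 SD, cut at about 25% in these data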
RNase T1 counter: RNase T1 inhibitors, counter-screen for TPT1 inhibitor project, biochemical, fluorescence polarization; RNase T1 cleavage, 1536-well; 2,400 tested, 83% active; AID 2153, 2009; shares compounds with TPT1 inhibitor; inhibition, % at 5 µM;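 active means inhibition above the solvent-only control well mean plus 3 SD, limit set per screening run, cut at about 23% in these data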;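 further: inhibitors block cleavage so intact labeled substrate keeps polarization high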
Target sequence (P00651 whole entry, looked up): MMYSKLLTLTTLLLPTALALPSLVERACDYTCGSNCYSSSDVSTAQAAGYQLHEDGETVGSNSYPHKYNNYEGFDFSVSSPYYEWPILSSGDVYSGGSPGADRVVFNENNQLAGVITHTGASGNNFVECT
PLA2 ctr: PLA2 enzyme inhibition, counter-screen for ATG4B inhibitor project, biochemical, single concentration, uHTS hits; shares compounds with ATG4B inh; purified PLA2, NBD-C6-HPC fluorescence, 45 min; inhibition, % at 8.33 µM; 1,600 tested, 66% active; AID 588402, 2011; in the data active means inhibition above about 50%
Rpn11 inh conf: Rpn11 (PSMD14) deubiquitinase inhibitors, confirmation, biochemical, fluorescence polarization, single concentration. 1,900 tested, 29% active. shares compounds with Rpn11 inh. inhibition, % at 20 µM. purified human 26S proteasome, Ub4-pepOG fluorescence polarization; proteasome pretreated with epoxomicin
MMP-2 inh: MMP-2 enzyme inhibition, confirmation, counter-screen for RPN11 inhibitor project, biochemical, fluorescence, single concentration; shares compounds with Rpn11 inh; recombinant MMP-2, FRET peptide cleavage fluorescence; inhibition, % at 20 µM; 1,900 tested, 4% active;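 further: human MMP-2 activated beforehand with APMA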
Thrombin FP: bovine thrombin protease inhibition, confirmation, counter-screen for Rpn11 inhibitor project, biochemical, fluorescence polarization, single concentration; inhibition, % at 20 µM; 1,900 tested, 13% active; shares compounds with Rpn11 inh; bovine thrombin cleavage of Ub4-pepOG;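 active means mean inhibition at least 40% at 20 µM, or signal 3 deviations below plate average, so some actives read negative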
SENP1 inh conf: human SENP1 catalytic domain inhibitors, confirmation, biochemical, FRET endpoint, single concentration | shares compounds with SENP1 FRET inh | recombinant SENP1, CyPet-SUMO1-YPet FRET cleavage | inhibition, % at 10 µM | 520 tested, 34% active; in the data active means inhibition mostly above about 35%, no sharp cut-off; inactive means mostly below about 32%
SENP1 kin conf: human SENP1 catalytic domain inhibitors, confirmation, biochemical, kinetic FRET, single concentration; AID 651690, 2012; 520 tested, 26% active; shares compounds with SENP1 FRET inh; recombinant SENP1, CyPet-SUMO1-YPet FRET kinetic cleavage; inhibition, % at 10 µM; in the data active means inhibition mostly above about 32%, no sharp cut-off; inactive means mostly below about 29%
HNF4a DNA conf: change in HNF4A binding to DNA, retest, confirmation, biochemical, fluorescence polarization, FITC-DNA; shares compounds with HNF4A DNA FP; 1 h; activity change, % at 12.5 µM; 210 tested, 99% active; call rule not given here
Of the large screens only hits and unclear results are named; the others gave an inactive call (follow-up assays come after a bar, where shown). Unless noted, no stated cut-off is given here; in the data, active means inhibition above about 40%; inactive means the rest.

O=C1c2ccccc2S(=O)(=O)c2cc(N3CCOCC3)ccc21	HNF4A DNA FP 44.5, Rpn11 inh 47.6, TPT1 inhibitor 33.7 | caTPT1 confirm 34.8 | RNase T1 counter 45.8 | Rpn11 inh conf 44.2 | MMP-2 inh inactive | Thrombin FP inactive | HNF4a DNA conf 50.4
CC(=O)n1cc(C2CC(=O)OC3=C2CC(=O)C(C)(C)C3)c2ccccc21 (stereo not given)	none (no result: ATG4B inh, TPT1 inhibitor)
CCN(CC)C(=O)[C@H]1CC(CC(=O)NC/C=C(\C)CCC=C(C)C)C(=O)N2CCc3c([nH]c4ccccc34)[C@]12C (stereo not given in full)	none (no result: TPT1 inhibitor)
CCOC(=O)c1c(NC(=S)Nc2ccc(Cl)cc2)sc2c1CCN(C)C2	CSN deneddyl inh 61.4, HNF4A DNA FP 58.1, TPT1 inhibitor 91.1 (not shown: Rpn11 inh) | caTPT1 confirm 87.8 | RNase T1 counter 91.3 | HNF4a DNA conf 82.6
CC(NC(=O)/C(C#N)=C1\N=C(NC(=O)c2ccco2)c2ccccc21)c1ccccc1 (stereo not given)	HNF4A DNA FP 73.6, TPT1 inhibitor 47.3 | caTPT1 confirm inactive | RNase T1 counter 31.3 | HNF4a DNA conf 35.5
COC(=O)CSc1nc(C)cc(C(F)(F)F)c1C#N	none
CCCN1CCc2c(sc(NC(=O)c3ccc(S(=O)(=O)N4CCCC4)cc3)c2C(N)=O)C1	HNF4A DNA FP 41.4, Rpn11 inh 47.4, TPT1 inhibitor 119.6 | caTPT1 confirm 132.4 | RNase T1 counter 131.9 | Rpn11 inh conf inactive | MMP-2 inh inactive | Thrombin FP inactive | HNF4a DNA conf 53.8
COc1ccc2c(-c3ccccc3)cc(SCC(N)=O)nc2c1	SENP1 FRET inh 29.9, HNF4A DNA FP 42.9, ATG4B inh 57.9, TPT1 inhibitor 34.7 (not shown: Rpn11 inh) | caTPT1 confirm 38.7 | RNase T1 counter 50.4 | PLA2 ctr 57.4 | SENP1 inh conf inactive | SENP1 kin conf inactive | HNF4a DNA conf 48.5
COc1ccc(/C=C/C(=O)OCC(=O)NC2CCCC2)cc1OC	none (no result: TPT1 inhibitor)
COc1ccc(NC(=O)CN(C)S(=O)(=O)c2ccc(C)cc2)c([N+](=O)[O-])c1	HNF4A DNA FP 58.8, Rpn11 inh 82.1, TPT1 inhibitor 40.8 | caTPT1 confirm 48.9 | RNase T1 counter 62.0 | Rpn11 inh conf inactive | MMP-2 inh inactive | Thrombin FP inactive | HNF4a DNA conf 58.6
CCn1cc(C(=O)NCc2ccco2)c(=O)c2ccc(C)nc21	none
CC1CCN(C(=O)CCCNC(=O)Cn2cnc3sc4c(c3c2=O)CCCC4)CC1	none
Cc1c(N(C)S(=O)(=O)c2ccc(Cl)c(C(=O)NCC(C)(C)N3CCOCC3)c2)c(=O)n(-c2ccccc2)n1C	none (no result: TPT1 inhibitor)
O=[N+]([O-])c1ccc(-c2ccc(/C=N/Nc3nc(N4CCCC4)nc(N4CCCC4)n3)o2)cc1	HNF4A DNA FP 32.8, TPT1 inhibitor 28.8 (not shown: Rpn11 inh) | caTPT1 confirm 42.9 | RNase T1 counter 59.1 | HNF4a DNA conf 35.1
COc1ccc(NC(=O)C2c3ccccc3OCC(=O)N2Cc2ccc3c(c2)OCO3)cc1 (stereo not given)	none (no result: Rpn11 inh, ATG4B inh, TPT1 inhibitor)
CC1CCCC(NC(=O)Cn2c(Cl)nc3c2c(=O)n(C)c(=O)n3C)C1C (stereo not given)	none (no result: TPT1 inhibitor)
O=C1NC(=S)N(C(=O)c2ccc(F)cc2)/C1=C/c1ccccc1	CSN deneddyl inh 54.6, HNF4A DNA FP 77.9, TPT1 inhibitor 109.5 (not shown: Rpn11 inh) | caTPT1 confirm 108.5 | RNase T1 counter 115.5 | HNF4a DNA conf 88.6
CN1CCN(C(=O)C[C@H]2CC[C@H]3[C@@H](COC[C@@H](O)CN3Cc3cccc(F)c3)O2)CC1	none (no result: Rpn11 inh, ATG4B inh, TPT1 inhibitor)
Oc1c(C=NCc2ccncc2)sc2ccccc12	none (no result: CSN deneddyl inh, SENP1 FRET inh, HNF4A DNA FP, Rpn11 inh)
COc1ccc(-n2c(C)cc(/C=C3\SC(=S)NC3=O)c2C)cc1	HNF4A DNA FP 40.1, Rpn11 inh 44.9, TPT1 inhibitor 30.5 | caTPT1 confirm 24.5 | RNase T1 counter 36.5 | Rpn11 inh conf inactive | MMP-2 inh inactive | Thrombin FP inactive | HNF4a DNA conf 59.0
Cc1ccc(C)c(N(CC(=O)N/N=C/c2ccc(-c3ccc([N+](=O)[O-])cc3)o2)S(=O)(=O)c2ccccc2)c1	CSN deneddyl inh 43.7, HNF4A DNA FP 92.6, TPT1 inhibitor 41.3 (not shown: Rpn11 inh) | caTPT1 confirm 50.5 | RNase T1 counter 61.0 | HNF4a DNA conf 54.2
